Series [1] deals with Rattus norvegicus. As to the kind of experiment: Antiinflammatory effect (oral administration) on rat paw edema model (carrageenan-induced paw edema) at 50 mg/kg. The format is functional.
Series [2] relates to Rattus norvegicus. As to the kind of experiment: Antiinflammatory effect (oral administration) on rat paw edema model (reversed passive Arthus reaction-induced paw edema) at 5 mg/kg. It counts as functional. Put shortly: (§1)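 Reversed passive Arthus: male Wistar rats (~150 g, n=5) were dosed orally with compound in 5% arabic gum. Paw volume was measured by plethysmograph before dosing and 2 h after antigen. % inhibition was calculated vs controls, and ED50 came from log-dose linear regression.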

Series [3] relates to Rattus norvegicus. Kind of series: Antiinflammatory effect (oral administration) on rat paw edema model (zymosan-induced paw edema) at 50 mg/kg. The format is functional. In outline: (§2)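 Oral dosing in 5% arabic gum suspension to male Wistar rats (~150 g, n=5) 1 h before subplantar injection of 1% zymosan in saline into the hind paw. Paw volume was read by plethysmograph before dosing and 4 h after zymosan.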

In series [4] the test system is Mus musculus. Kind of series: Acute lethal toxicity (peroral administration), determined by observing the mortality for 7 days after the administration in mouse. It counts as organism-based. The note with it: in vivo, po, 168 h. Put shortly: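 Male dd mice of 20-25 g, three per group, given compound by mouth once. Mortality followed for 7 days, and the minimum lethal dose (MLD) was recorded in mg/kg po.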

In series [5] the test system is Rattus norvegicus. As to the kind of experiment: Dose of the compound (oral administration) showing antiinflammatory effect on rat paw edema model (carrageenan-induced paw edema, CPE). The format is functional.
For series [6], the system named is Rattus norvegicus. Kind of series: Oral dose required for antiinflammatory effect on zymosan induced rat paw edema. The format is functional. Put shortly:
as §2

For series [7], the system named is Rattus norvegicus. Kind of series: Antiinflammatory effect (oral administration) on rat paw edema model (reversed passive Arthus reaction-induced paw edema) at 10 mg/kg. It counts as functional. In outline:
as §1

In series [8] the test system is Rattus norvegicus. Kind of series: Antiinflammatory effect (oral administration), on zymosan-induced rat paw edema at 25 mg/kg. It counts as functional. Put shortly:
as §2

In series [9] the test system is Rattus norvegicus. Kind of series: Antiinflammatory effect of the compound(oral administration) on rat paw edema model(carrageenan-induced paw edema) at 50 mg/kg. The format is functional. On the technique in general: The carrageenan paw model is a standard test of acute inflammation.
In series [10] the test system is Rattus norvegicus. As to the kind of experiment: Dose of the compound (oral administration) showing antiinflammatory effect on rat paw edema model (reversed passive Arthus reaction-induced paw edema, RPAR). It counts as functional. Put shortly: as §1
Series [11] concerns Rattus norvegicus. Kind of series: Antiinflammatory effect of the compound (oral administration) on rat paw edema model (reversed passive Arthus reaction-induced paw edema, RPAR). The format is functional. In outline:
as §1

Series [12] concerns Rattus norvegicus. As to the kind of experiment: Antiinflammatory effect in rat paw edema model following 50 mg/kg p.o. administration. The format is functional. The settings on record: route oral.
Series [13] deals with Rattus norvegicus. Kind of series: Antiinflammatory effect of the compound(oral administration) on rat paw edema model(zymosan-induced paw edema) at 50 mg/kg. The format is functional. Put shortly: as §2
The test system of series [14] is Rattus norvegicus. As to the kind of experiment: Antiinflammatory effect (oral administration), on rat reversed passive Arthus reaction-induced paw edema at 5 mg/kg. It counts as functional. In outline: as §1
In series [15] the test system is Rattus norvegicus. As to the kind of experiment: Antiinflammatory effect (oral administration) on rat paw edema model (reversed passive Arthus reaction-induced paw edema) at 100 mg/kg. It counts as functional. Put shortly:
as §1

The record followed here is ChEMBL document CHEMBL1126191, “New antiinflammatory agents. 2. 5-Phenyl-3H-imidazo[4,5-c][1,8]naphthyridin-4(5H)-ones: a new class of nonsteroidal antiinflammatory agents with potent activity like glucocorticoids” (J Med Chem, 1992).

By inhibition in vivo is commonly meant the change of the read-out against control, counted positive when it falls. One may read the ED50 as the midpoint of the dose-response relation. In general, Inhibition refers to the drop in the measured response relative to a control, in per cent. Lower therefore signals a weak effect.

As to `O=c1c2c(nc(-c3ccccc3)n2Cc2ccccc2)c2cccnc2n1-c1ccccc1`, the figures for the inhibition in vivo at 50 mg/kg in series [1] and in series [3] were 0% and -4%, respectively. Besides, the inhibition in vivo at 5 mg/kg in series [2] stood at 1.2%.

Consider `CCn1cnc2c3cccnc3n(-c3ccccc3)c(=O)c21`, for which the MLD in series [4] came to 100 mg/kg. The ED40 in series [5] is 13.9 mg/kg; in series [6], 1.6 mg/kg. In addition, the inhibition in vivo at 10 mg/kg in series [7] came out at 86.9%. Moreover, in series [8], the inhibition in vivo at 25 mg/kg worked out at 77.5%. In addition, in [9], the inhibition in vivo at 50 mg/kg worked out at 58.2%. In series [10], this compound registered an ED50 of 1.9 mg/kg.

On to `CC(=O)OCCn1cnc2c3cccnc3n(-c3ccccc3)c(=O)c21`, for which the MLD in series [4] was > 300 mg/kg. The ED40 worked out at 40.3 mg/kg in [5] and 19.4 mg/kg in series [6]. For the same compound, the inhibition in vivo at 10 mg/kg in series [7] is 11.8%. For the same compound, the inhibition in vivo at 25 mg/kg in [8] was 41.6%. Moreover, the inhibition in vivo at 50 mg/kg in series [9] turned out to be 42.2%.

Regarding `CCCn1cnc2c3cccnc3n(-c3ccccc3)c(=O)c21`, the MLD in series [4] was 200 mg/kg. In addition, the ED40 in series [5] came out at 15.9 mg/kg; in [6] it was 1.3 mg/kg. Besides, the Inhibition in [11] was determined as 74.4%. Further, the inhibition in vivo at 25 mg/kg in [8] was 61.2%. Also, the inhibition in vivo at 50 mg/kg in series [9] stood at 57.3%. In series [10], this compound showed an ED50 of 2 mg/kg.

Regarding `O=c1c2c(ncn2CC2CCCCC2)c2cccnc2n1-c1ccccc1`, in series [4], the MLD was > 300 mg/kg. In addition, the ED40 in series [6] worked out at 11.8 mg/kg. In addition, in series [12], the inhibition in vivo at 50 mg/kg was 34.7%. In addition, the inhibition in vivo at 10 mg/kg in series [7] came out at 62.9%. In addition, in series [8], the inhibition in vivo at 25 mg/kg amounted to 49.8%. Besides, in series [10], the 50% effect level (ED50) was put at a dose of 5.7 mg/kg.

Consider `COC(=O)c1ccc(Cn2cnc3c4cccnc4n(-c4ccccc4)c(=O)c32)cc1`, for which the inhibition in vivo at 50 mg/kg in [13] is 9.9%; in series [9], 8.7%. For the same compound, the inhibition in vivo at 5 mg/kg in series [14] came to 9.2%.

On to `NC(=O)N1C(=O)/C(=C(\O)c2cccs2)c2cc(Cl)ccc21` [TENIDAP], for which the MLD in series [4] was > 300 mg/kg. Moreover, the ED40 worked out at 14.8 mg/kg in [5] and 41.2 mg/kg in series [6]. The inhibition in vivo at 100 mg/kg in series [15] stood at 4.8%.
